Reference: ChEMBL document CHEMBL3272071, “Chemistry and biological activities of N,N-dimethylaminoethyl acrylate, a choline acetyltransferase inhibitor” (J Med Chem, 1976)
Activity calls are given as the source filed them. The rule behind the calls is not given here.

Columns and labels:
[1] = Stability in D2O assessed every 4 mins for 1 hr by NMR spectroscopy; type: physicochemical
[2] = biological target: T1, Choline O-acetyltransferase (Rattus norvegicus, UniProt P32738); test: Inhibition of Holtzman rat brain choline acetyltransferase using [1-14C-acetyl]-CoA as substrate incubated 20 mins prior to substrate addition measured after 30 mins by liquid scintillation counting analysis; conditions: read-out: I50
T1 sequence (P32738 whole entry): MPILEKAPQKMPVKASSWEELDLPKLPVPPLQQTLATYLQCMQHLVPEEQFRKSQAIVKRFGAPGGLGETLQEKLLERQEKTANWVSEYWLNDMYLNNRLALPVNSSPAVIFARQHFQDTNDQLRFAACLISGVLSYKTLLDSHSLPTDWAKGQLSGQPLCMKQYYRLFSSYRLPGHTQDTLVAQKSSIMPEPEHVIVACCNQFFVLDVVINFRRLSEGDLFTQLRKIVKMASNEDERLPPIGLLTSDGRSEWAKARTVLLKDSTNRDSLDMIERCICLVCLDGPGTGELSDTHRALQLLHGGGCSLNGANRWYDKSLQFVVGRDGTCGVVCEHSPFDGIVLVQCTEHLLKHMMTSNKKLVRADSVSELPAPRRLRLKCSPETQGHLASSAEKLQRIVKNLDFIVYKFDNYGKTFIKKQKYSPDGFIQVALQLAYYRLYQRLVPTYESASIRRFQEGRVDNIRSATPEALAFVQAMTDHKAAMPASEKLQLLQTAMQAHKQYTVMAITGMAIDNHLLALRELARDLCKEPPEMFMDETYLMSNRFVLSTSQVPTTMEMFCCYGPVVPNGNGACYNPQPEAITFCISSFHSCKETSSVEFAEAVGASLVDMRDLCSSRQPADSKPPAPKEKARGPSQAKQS
Summary of the method: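 ChAc extracted from Holtzman rat brain acetone powder in ice-cold pH 7.0 phosphate medium (NaCl, EDTA, cysteine, BSA), 9000 g supernatant. Extract preincubated with inhibitor 20 min at 37°C in pH 7.0 phosphate buffer with 150 mM NaCl, 0.05 mM neostigmine, 50 mM choline. Then [1-14C-acetyl]-CoA at 0.065 mM final, 30 min at 37°C. Acetylated product by sequential anion/cation exchange and scintillation counting.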

[3] = Stability in chloroform-d by NMR spectroscopy; type: physicochemical
[4] = Stability of the compound assessed as autohydrolysis at 5 X 10^-3 M at pH 7.4; type: physicochemical; conditions: buffer, pH 7.4, 5000 µM
Summary of the method: (§1)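 Autohydrolysis run at 25°C for 20 min in barbital buffer (1.5 mM sodium barbital, 0.3 mM KH2PO4, 150 mM NaCl), pH adjusted to give 7.3-7.6. Compound at 5.0 mM final, no enzyme. pH change tracked against an acrylic acid titration standard curve. Mean ± SEM, three experiments.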

[5] = biological target: T2, Choline O-acetyltransferase (Rattus norvegicus) (UniProt P32738); test: Inhibition of Holtzman rat brain choline acetyltransferase using [1-14C-acetyl]-CoA as substrate at 1 mM incubated in un-buffered water for 24 hrs by liquid scintillation counting analysis
T2 sequence (whole entry): T1 sequence (P32738 whole entry)
Summary of the method: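 Hydration product made by keeping compound in unbuffered water for 24 hr, then run at 1.0 mM in the standard rat brain ChAc radioassay: 20 min preincubation at 37°C, 0.065 mM [1-14C-acetyl]-CoA, 30 min, ion-exchange then scintillation counting.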

Cholinesterase = Cholinesterase (Homo sapiens, UniProt P06276); test: Stability of the compound assessed as butyrylcholine esterase (unknown origin)-mediated hydrolysis at 5 X 10^-3 M; type: ADME; conditions: 5000 µM
Summary of the method: (§2)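 Enzymatic hydrolysis at 5 mM compound in barbital buffer at 25°C for 20 min, pH 7.3-7.6. AChE at 0.083 U/ml or BuChE at 0.017 U/ml. Ester cleavage followed as pH change calibrated against acrylic acid. Mean ± SEM of three experiments.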

[6] = Stability in aqueous medium by NMR spectroscopy; type: physicochemical; conditions: buffer
Summary of the method: (§3)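 NMR spectra taken in D2O every 3 min for 1 hr. pH stayed at 9.0 (±0.5) throughout.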

[7] = Dissociation constant, pKa of the compound; type: physicochemical
[8] = Half life of the compound auto-hydrolysis at 5 X 10^-3 M at pH 7.4; type: physicochemical; conditions: buffer; summary of the method: as §1
Lithobates pipiens [9] = test: Inhibition of choline acetyltransferase in frog sciatic nerve-gastrocnemius muscle assessed as blockade of electrically stimulated muscle contraction at 10^-3 M incubated for 3 hrs followed by compound washout; type: tissue-based
Summary of the method: (§4)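 Rana pipiens sciatic nerve-gastrocnemius (20-25 g frogs) in frog Ringer, 25°C, 95% O2/5% CO2. Nerve stimulated at 7 V, 0.5 ms, 250 Hz for 0.1 s every 10 s. Isometric contractions recorded, with washout after 10^-3 M exposure. ED50 with 95% confidence limits by Litchfield-Wilcoxon, N=16.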

[10] = Stability in D2O by NMR spectroscopy; type: physicochemical; summary of the method: as §3
Cavia porcellus = organism: Cavia porcellus; test: Inhibition of choline acetyltransferase in guinea pig ileum assessed as blockade of electrically stimulated muscle contraction after 3 hrs; type: tissue-based
Summary of the method: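 Guinea pig ileum on coaxial electrode in Tyrode solution, 37°C, 95% O2/5% CO2. Transmural stimulation: monophasic square pulses, 40 V supramaximal, 10 Hz, 0.5 ms, 1 s every 10 s. Contraction blockade gave ED50 with 95% confidence limits by Litchfield-Wilcoxon, N=20.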

[11] = biological target: T2, Choline O-acetyltransferase (Rattus norvegicus); test: Uncompetitive inhibition of Holtzman rat brain choline acetyltransferase using choline as substrate at 1 mM incubated 20 mins prior to substrate addition measured after 30 mins by LB plot using liquid scintillation counting analysis
[12] = biological target: T2, Choline O-acetyltransferase (Rattus norvegicus); test: Reversible inhibition of Holtzman rat brain choline acetyltransferase using [1-14C-acetyl]-CoA as substrate at 5 X 10^-4 M incubated 20 mins prior to substrate addition measured after 30 mins by liquid scintillation counting analysis
Summary of the method: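 Reversibility test at 5 × 10^-4 M inhibitor with enzyme varied from 10 to 30 mg acetone powder per ml. Rat brain extract preincubated 20 min at 37°C, then [14C]acetyl-CoA radioassay for 30 min with scintillation counting. Mean of three experiments ± SEM.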

[13] = biological target: T2, Choline O-acetyltransferase (Rattus norvegicus); test: Inhibition of Holtzman rat brain choline acetyltransferase using [1-14C-acetyl]-CoA as substrate at 1 mM treated with buffered solution at pH 7.4 for 3 to 60 mins prior to enzyme addition followed by 20 mins incubation prior to substrate addition […] by liquid scintillation counting analysis
[14] = Stability in Me2SO-d6 by NMR spectroscopy; type: physicochemical
Lithobates pipiens [15] = test: Inhibition of choline acetyltransferase in frog sciatic nerve-gastrocnemius muscle assessed as blockade of electrically stimulated muscle contraction after 3 hrs; type: tissue-based; summary of the method: as §4
[16] = biological target: T2, Choline O-acetyltransferase (Rattus norvegicus); test: Uncompetitive inhibition of Holtzman rat brain choline acetyltransferase using acetyl-CoA as substrate at 0.2 mM incubated 20 mins prior to substrate addition measured after 30 mins by LB plot using liquid scintillation counting analysis
Acetylcholinesterase = Acetylcholinesterase (Homo sapiens, UniProt P22303); test: Stability of the compound assessed as acetylcholinesterase (unknown origin)-mediated hydrolysis at 5 X 10^-3 M; type: ADME; conditions: 5000 µM; summary of the method: as §2
[17] = biological target: T1, Choline O-acetyltransferase; test: Inhibition of Holtzman rat brain choline acetyltransferase using [1-14C-acetyl]-CoA as substrate at 1 mM incubated 20 mins prior to substrate addition measured after 30 mins by liquid scintillation counting analysis; conditions: read-out: I50

Sequence of Acetylcholinesterase (P22303 whole entry): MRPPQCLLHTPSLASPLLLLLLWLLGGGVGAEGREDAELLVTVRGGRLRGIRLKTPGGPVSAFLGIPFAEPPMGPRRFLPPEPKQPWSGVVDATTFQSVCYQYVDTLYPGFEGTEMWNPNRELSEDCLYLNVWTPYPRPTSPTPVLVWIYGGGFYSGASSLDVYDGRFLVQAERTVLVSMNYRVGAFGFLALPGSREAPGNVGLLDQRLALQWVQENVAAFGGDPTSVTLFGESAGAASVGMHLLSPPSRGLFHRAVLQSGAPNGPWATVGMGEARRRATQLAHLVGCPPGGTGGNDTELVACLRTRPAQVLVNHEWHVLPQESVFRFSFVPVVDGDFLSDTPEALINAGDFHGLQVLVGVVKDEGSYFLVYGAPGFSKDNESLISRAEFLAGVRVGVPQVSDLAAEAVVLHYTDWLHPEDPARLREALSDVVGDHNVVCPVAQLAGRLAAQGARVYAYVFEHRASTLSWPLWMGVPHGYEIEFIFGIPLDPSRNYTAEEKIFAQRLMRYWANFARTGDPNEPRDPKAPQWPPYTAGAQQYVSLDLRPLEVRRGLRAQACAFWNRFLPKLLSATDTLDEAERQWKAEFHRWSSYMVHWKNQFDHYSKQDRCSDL
Sequence of Cholinesterase (P06276 whole entry): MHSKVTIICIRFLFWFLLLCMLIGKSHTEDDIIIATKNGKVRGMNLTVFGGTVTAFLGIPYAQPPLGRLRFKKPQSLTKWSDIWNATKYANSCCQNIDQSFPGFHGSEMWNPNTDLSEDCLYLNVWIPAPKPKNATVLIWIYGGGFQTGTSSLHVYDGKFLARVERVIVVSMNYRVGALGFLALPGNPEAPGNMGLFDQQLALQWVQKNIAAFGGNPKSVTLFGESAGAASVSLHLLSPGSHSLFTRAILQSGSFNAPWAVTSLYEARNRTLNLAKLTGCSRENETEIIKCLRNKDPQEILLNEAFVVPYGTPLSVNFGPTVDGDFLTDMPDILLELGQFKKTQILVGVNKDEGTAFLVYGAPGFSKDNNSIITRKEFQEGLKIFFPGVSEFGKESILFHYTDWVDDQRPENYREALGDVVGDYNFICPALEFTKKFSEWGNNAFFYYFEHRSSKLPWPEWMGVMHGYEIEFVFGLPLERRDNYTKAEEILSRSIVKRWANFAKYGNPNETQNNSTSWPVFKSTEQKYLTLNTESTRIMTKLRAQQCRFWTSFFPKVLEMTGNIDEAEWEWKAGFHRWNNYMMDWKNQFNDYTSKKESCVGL

Row | SMILES | Stability [1] | IC50 [2] [µM] | Stability [3] | Drug degradation [4] [×10⁻⁸ mol/min] | inhibition [5] | Drug degradation (Cholinesterase) [×10⁻⁸ mol/min] | Stability [6] | pKa [7] | half-life at 5000 µM [8] [h] | inhibition (Lithobates pipiens [9]) | Stability [10] | ED50 (Cavia porcellus) [×10⁻⁴ M] | inhibition [11] | inhibition [12] | inhibition [13] | Stability [14] | ED50 (Lithobates pipiens [15]) [×10⁻⁴ M] | inhibition [16] | Drug degradation (Acetylcholinesterase) [×10⁻⁸ mol/min] | IC50 [17] [µM]
1 | C=CC(=O)OCCN(C)C | Stable | 502 | Stable | 1.75 | inactive | 0.06 | Unstable | 8.6 | 24 | Active | Stable | 1.21 | Active | Active | Active | Stable | 5.05 | Active | 0.07 | 
2 | C=CC(=O)O [ACRYLIC ACID] |  |  |  |  |  |  |  |  |  |  |  |  |  |  |  |  |  |  |  | < 200
3 | CC(=O)OCC[N+](C)(C)C [ACETYLCHOLINE] |  |  |  | 1.75 |  | 6.57 |  |  |  |  |  |  |  |  |  |  |  |  | 1.46 | 
